In this experiment the target is Calcium-activated potassium channel subunit alpha-1 (Homo sapiens) (UniProt Q12791). Description: Activation of human BK alpha channel expressed in CHO-K1 cells assessed as ionic current at 30 uM by patch clamp electrophysiological assay relative to control. The class given is cell-based. In a few lines: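 Automated population patch clamp (64-hole PPC) on CHO-K1 cells stably expressing hBKα. Internal (mM): 140 KCl, 1.0 MgCl2, 20 HEPES, pH 7.25–7.3. External (mM): 137 NaCl, 4.0 KCl, 1.0 MgCl2, 2.0 CaCl2, 10 glucose, 20 HEPES, pH 7.4. Cells suspended in external solution with 20 µM BAPTA-AM before loading. Step to +100 mV from holding potential; current at 30 µM compound as % of drug-free control; n = 8.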

Data on 37 compounds can be found in ChEMBL document CHEMBL1287782, “Design, synthesis, and characterization of BK channel openers based on oximation of abietane diterpene derivatives” (Bioorg Med Chem, 2010).

Sequence of Calcium-activated potassium channel subunit alpha-1 (Homo sapiens) (Q12791 whole entry): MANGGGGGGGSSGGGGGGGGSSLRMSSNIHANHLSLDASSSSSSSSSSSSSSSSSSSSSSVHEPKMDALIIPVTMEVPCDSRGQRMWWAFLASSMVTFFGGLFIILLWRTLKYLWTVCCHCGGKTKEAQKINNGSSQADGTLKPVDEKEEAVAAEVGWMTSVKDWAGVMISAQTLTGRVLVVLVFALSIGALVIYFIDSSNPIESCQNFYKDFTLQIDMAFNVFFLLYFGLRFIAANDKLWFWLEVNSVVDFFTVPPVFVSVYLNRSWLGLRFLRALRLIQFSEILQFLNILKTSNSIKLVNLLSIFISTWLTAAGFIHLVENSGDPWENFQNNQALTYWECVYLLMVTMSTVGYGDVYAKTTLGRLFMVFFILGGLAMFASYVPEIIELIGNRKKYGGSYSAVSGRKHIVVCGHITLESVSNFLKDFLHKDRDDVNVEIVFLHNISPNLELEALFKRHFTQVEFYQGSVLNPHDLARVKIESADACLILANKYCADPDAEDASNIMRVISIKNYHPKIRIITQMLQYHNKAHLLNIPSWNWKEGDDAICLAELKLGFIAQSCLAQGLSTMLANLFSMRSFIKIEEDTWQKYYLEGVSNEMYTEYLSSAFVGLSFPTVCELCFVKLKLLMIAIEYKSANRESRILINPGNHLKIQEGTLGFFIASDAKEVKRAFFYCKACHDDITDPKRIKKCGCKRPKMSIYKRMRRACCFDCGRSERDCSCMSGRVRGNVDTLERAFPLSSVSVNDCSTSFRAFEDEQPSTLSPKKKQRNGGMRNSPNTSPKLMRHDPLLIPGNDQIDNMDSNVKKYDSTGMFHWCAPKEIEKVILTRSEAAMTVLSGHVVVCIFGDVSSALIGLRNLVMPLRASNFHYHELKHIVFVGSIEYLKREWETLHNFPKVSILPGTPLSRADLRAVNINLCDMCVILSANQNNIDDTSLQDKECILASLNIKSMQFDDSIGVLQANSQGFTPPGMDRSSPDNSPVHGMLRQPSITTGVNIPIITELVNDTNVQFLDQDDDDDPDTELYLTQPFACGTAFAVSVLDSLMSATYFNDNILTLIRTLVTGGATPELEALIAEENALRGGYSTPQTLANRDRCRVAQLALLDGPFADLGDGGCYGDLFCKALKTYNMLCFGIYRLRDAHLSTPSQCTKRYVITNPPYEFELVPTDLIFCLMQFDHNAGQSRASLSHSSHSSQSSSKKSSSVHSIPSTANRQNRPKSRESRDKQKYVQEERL

Turning to `CC(C)c1cc2c(cc1Br)[C@@]1(C)CCC[C@@](C)(C(=O)O)[C@@H]1CC2=O`, the Activity came out at 166%.

On to `CC(C)=CCO/N=C1\C[C@H]2[C@](C)(C(=O)O)CCC[C@]2(C)c2cc(Cl)c(C(C)C)c(Cl)c21`, for which the Activity is 126%.

Turning to `C=CCO/N=C1\C[C@H]2[C@](C)(C(=O)O)CCC[C@]2(C)c2cc(Br)c(C(C)C)cc21`, the Activity is 237%.

In the case of `CC(C)c1ccc2c(c1)/C(=N/OCCCc1ccccc1)C[C@H]1[C@](C)(C(=O)O)CCC[C@]21C`, the Activity came to 143%.

As for `CCO/N=C1\C[C@H]2[C@](C)(C(=O)O)CCC[C@]2(C)c2cc(Cl)c(C(C)C)c(Cl)c21`, the Activity was found to be 212%.

As for `CC(C)c1c(Cl)cc2c(c1Cl)/C(=N/OCC1CC1)C[C@H]1[C@](C)(C(=O)O)CCC[C@]21C`, the Activity stood at 181%.

With `C#CCO/N=C1\C[C@H]2[C@](C)(C(=O)O)CCC[C@]2(C)c2ccc(C(C)C)cc21`, the Activity was 142%.

`CC(C)c1c(Cl)cc2c(c1Cl)C(=O)C[C@H]1[C@](C)(C(=O)O)CCC[C@]21C`: the Activity turned out to be 124%.

As to `CC(C)c1ccc2c(c1)/C(=N/O)C[C@H]1[C@](C)(C(=O)O)CCC[C@]21C`, the Activity was 121%.

With `C#CCO/N=C1\C[C@H]2[C@](C)(C(=O)O)CCC[C@]2(C)c2cc(Cl)c(C(C)C)c(Cl)c21`, the Activity came to 261%.

As to `C=CCO/N=C1\C[C@H]2[C@@](C)(C(=O)O)CCC[C@]2(C)c2cc(OCCCc3ccccc3)ccc21`, the Activity was 160%.

For the compound `C[C@]1(C(=O)O)CCC[C@]2(C)c3cc(OCCCc4ccccc4)ccc3/C(=N/OCCCc3ccccc3)C(O)[C@@H]12` (some centres not stated), the Activity was found to be 107%.

On to `CC(C)CCO/N=C1\C[C@H]2[C@](C)(C(=O)O)CCC[C@]2(C)c2cc(Cl)c(C(C)C)c(Cl)c21`, for which the Activity came out at 145%.

Regarding `CC(C)c1cc2c(cc1Br)[C@@]1(C)CCC[C@@](C)(C(=O)O)[C@@H]1C/C2=N\O`, the Activity worked out at 162%.

Take `CO/N=C1\C[C@H]2[C@](C)(C(=O)O)CCC[C@]2(C)c2cc(Cl)c(C(C)C)c(Cl)c21`: the Activity is 213%.

`CC(C)c1c(Cl)cc2c(c1Cl)/C(=N/O)C[C@H]1[C@](C)(C(=O)O)CCC[C@]21C`: the Activity came out at 137%.

For `CC(C)=CCO/N=C1\C[C@H]2[C@@](C)(C(=O)O)CCC[C@]2(C)c2cc(OCCCc3ccccc3)ccc21`, the Activity is 138%.

`C[C@]1(C(=O)O)CCC[C@]2(C)c3cc(OCCCc4ccccc4)ccc3/C(=N/OCc3ccccc3)C[C@@H]12`: the Activity came out at 152%.

Consider `C[C@]1(C(=O)O)CCC[C@]2(C)c3cc(OCCCc4ccccc4)ccc3/C(=N/O)C[C@@H]12`, for which the Activity came out at 134%.

With `CCCO/N=C1\C[C@H]2[C@](C)(C(=O)O)CCC[C@]2(C)c2cc(Cl)c(C(C)C)c(Cl)c21`, the Activity was 192%.

As to `C=CCO/N=C1\C[C@H]2[C@](C)(C(=O)O)CCC[C@]2(C)c2ccc(C(C)C)cc21`, the Activity is 182%.

Consider `CO/N=C1\C[C@H]2[C@](C)(C(=O)O)CCC[C@]2(C)c2c(Cl)c(Cl)c(C(C)C)c(Cl)c21`, for which the Activity turned out to be 235%.

As to `C[C@]1(C(=O)O)CCC[C@]2(C)c3cc(OCCCc4ccccc4)ccc3/C(=N/OCCCc3ccccc3)C[C@@H]12`, the Activity is 134%.

Consider `CCCCCCCO/N=C1\C[C@H]2[C@](C)(C(=O)O)CCC[C@]2(C)c2cc(Cl)c(C(C)C)c(Cl)c21`, for which the Activity was found to be 111%.

Consider `CO/N=C1\C[C@H]2[C@@](C)(C(=O)O)CCC[C@]2(C)c2cc(OCCCc3ccccc3)ccc21`, for which the Activity is 151%.

Take `CC(C)c1c(Cl)c(Cl)c2c(c1Cl)/C(=N/O)C[C@H]1[C@](C)(C(=O)O)CCC[C@]21C`: the Activity worked out at 229%.

`CC(C)O/N=C1\C[C@H]2[C@](C)(C(=O)O)CCC[C@]2(C)c2cc(Cl)c(C(C)C)c(Cl)c21`: the Activity was 184%.

With `CO/N=C1\C[C@H]2[C@](C)(C(=O)O)CCC[C@]2(C)c2cc(Br)c(C(C)C)cc21`, the Activity turned out to be 216%.

Turning to `CC(C)c1c(Cl)cc2c(c1Cl)/C(=N/OCC1CCCCC1)C[C@H]1[C@](C)(C(=O)O)CCC[C@]21C`, the Activity was 129%.

Consider `CO/N=C1\C[C@H]2[C@@](C)(C(=O)O)CCC[C@]2(C)c2cc(O)ccc21`, for which the Activity came out at 103%.

For `CC(C)c1ccc2c(c1)C(=O)C[C@H]1[C@](C)(C(=O)O)CCC[C@]21C`, the Activity turned out to be 100%.

As for `C=CCO/N=C1\C[C@H]2[C@](C)(C(=O)O)CCC[C@]2(C)c2cc(Cl)c(C(C)C)c(Cl)c21`, the Activity is 297%.

As for `CC(C)c1ccc2c(c1)/C(=N/OCc1ccccc1)C[C@H]1[C@](C)(C(=O)O)CCC[C@]21C`, the Activity was 123%.

As for `CC(C)c1c(Cl)cc2c(c1Cl)/C(=N/OCc1ccccc1)C[C@H]1[C@](C)(C(=O)O)CCC[C@]21C`, the Activity was determined as 151%.

Regarding `CO/N=C1/c2ccc(OCCCc3ccccc3)cc2[C@@]2(C)CCC[C@](C)(C(=O)O)[C@@H]2C1O` (some centres not stated), the Activity turned out to be 125%.

With `CO/N=C1\C[C@H]2[C@](C)(C(=O)O)CCC[C@]2(C)c2ccc(C(C)C)cc21`, the Activity came to 153%.

For the compound `C#CCO/N=C1\C[C@H]2[C@@](C)(C(=O)O)CCC[C@]2(C)c2cc(OCCCc3ccccc3)ccc21`, the Activity came to 166%.
